In ChEMBL document CHEMBL3044625, “Non-target-site-based resistance to ALS-inhibiting herbicides in six Bromus rigidus populations from Western Australian cropping fields” (Pest Manag Sci, 2012):
Activity calls are given as the source filed them. The calls are words filed in the database; no cut-off is given here.

Legend:
[1] = tested on: Bromus diandrus var. rigidus; assay: Herbicidal activity against ALS-inhibiting herbicide-resistant two-leaf stage Bromus diandrus var. rigidus biotype R2 seedlings exposed to compound spraying in presence of 1000 g/ha cytochrome P450 inhibitor malathion measured […]; assay type: functional
Procedure, shortened: (§1)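 Seeds were germinated on 1% water agar for 7–10 days at ambient conditions, then sprayed at the 2–3-leaf stage. Malathion at 1000 g ha−1 was sprayed 30 min before the herbicide, or omitted. Herbicide doses were 18.75–600 g ha−1. Survival and dried above-ground biomass were assessed 21 days after treatment, with two replicates. LD50 came from non-linear regression, and R/S is the ratio of resistant to susceptible LD50.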

[2] = tested on: Bromus diandrus var. rigidus; assay: Resistance index, ratio of LD50 for ALS-inhibiting herbicide-resistant two-leaf stage Bromus diandrus var. rigidus biotype R6 in presence of 1000 g/ha cytochrome P450 inhibitor malathion to LD50 for ALS-inhibiting herbicide-susceptible two-leaf stage Bromus diandrus var. rigidus in presence of 1000 g/ha cytochrome P450 inhibitor malathion; assay type: functional; procedure, shortened: as §1
[3] = tested on: Bromus diandrus var. rigidus; assay: Herbicidal activity against ALS-inhibiting herbicide-resistant two-leaf stage Bromus diandrus var. rigidus biotype R2 seedlings exposed to compound spraying in absence of 1000 g/ha cytochrome P450 inhibitor malathion measured […] after compound spraying; assay type: functional; procedure, shortened: as §1
[4] = tested on: Bromus diandrus var. rigidus; assay: Resistance index, ratio of LD50 for ALS-inhibiting herbicide-resistant two-leaf stage Bromus diandrus var. rigidus biotype R3 in absence of 1000 g/ha cytochrome P450 inhibitor malathion to LD50 for ALS-inhibiting herbicide-susceptible two-leaf stage Bromus diandrus var. rigidus in absence of 1000 g/ha cytochrome P450 inhibitor malathion; assay type: functional; procedure, shortened: as §1
[5] = tested on: Bromus diandrus var. rigidus; assay: Herbicidal activity against ALS-inhibiting herbicide-susceptible two-leaf stage Bromus diandrus var. rigidus seedlings exposed to compound spraying in absence of 1000 g/ha cytochrome P450 inhibitor malathion measured […] after compound spraying; assay type: functional; procedure, shortened: as §1
[6] = tested on: Bromus diandrus var. rigidus; assay: Resistance index, ratio of LD50 for ALS-inhibiting herbicide-resistant two-leaf stage Bromus diandrus var. rigidus biotype R4 in presence of 1000 g/ha cytochrome P450 inhibitor malathion to LD50 for ALS-inhibiting herbicide-susceptible two-leaf stage Bromus diandrus var. rigidus in presence of 1000 g/ha cytochrome P450 inhibitor malathion; assay type: functional; procedure, shortened: as §1
[7] = tested on: Bromus diandrus var. rigidus; assay: Herbicidal activity against ALS-inhibiting herbicide-resistant two-leaf stage Bromus diandrus var. rigidus biotype R6 seedlings exposed to compound spraying in presence of 1000 g/ha cytochrome P450 inhibitor malathion measured […]; assay type: functional; procedure, shortened: as §1
[8] = tested on: Bromus diandrus var. rigidus; assay: Herbicidal activity against ALS-inhibiting herbicide-resistant two-leaf stage Bromus diandrus var. rigidus biotype R4 seedlings exposed to compound spraying in absence of 1000 g/ha cytochrome P450 inhibitor malathion measured […]; assay type: functional; procedure, shortened: as §1
[9] = tested on: Bromus diandrus var. rigidus; assay: Herbicidal activity against ALS-inhibiting herbicide-resistant two-leaf stage Bromus diandrus var. rigidus biotype R3 seedlings exposed to compound spraying in absence of 1000 g/ha cytochrome P450 inhibitor malathion measured […]; assay type: functional; procedure, shortened: as §1
[10] = tested on: Bromus diandrus var. rigidus; assay: Herbicidal activity against ALS-inhibiting herbicide-resistant two-leaf stage Bromus diandrus var. rigidus biotype R3 seedlings assessed as reduction in above-ground biomass exposed to compound spraying in presence of 1000 g/ha cytochrome P450 inhibitor malathion measured […]; assay type: functional, organism-based; procedure, shortened: as §1
[11] = tested on: Bromus diandrus var. rigidus; assay: Resistance index, ratio of LD50 for ALS-inhibiting herbicide-resistant two-leaf stage Bromus diandrus var. rigidus biotype R3 in presence of 1000 g/ha cytochrome P450 inhibitor malathion to LD50 for ALS-inhibiting herbicide-susceptible two-leaf stage Bromus diandrus var. rigidus in presence of 1000 g/ha cytochrome P450 inhibitor malathion; assay type: functional; procedure, shortened: as §1
[12] = tested on: Bromus diandrus var. rigidus; assay: Herbicidal activity against ALS-inhibiting herbicide-resistant two-leaf stage Bromus diandrus var. rigidus biotype R1 seedlings exposed to compound spraying in presence of 1000 g/ha cytochrome P450 inhibitor malathion measured […]; assay type: functional; procedure, shortened: as §1
[13] = tested on: Bromus diandrus var. rigidus; assay: Resistance index, ratio of LD50 for ALS-inhibiting herbicide-resistant two-leaf stage Bromus diandrus var. rigidus biotype R1 in presence of 1000 g/ha cytochrome P450 inhibitor malathion to LD50 for ALS-inhibiting herbicide-susceptible two-leaf stage Bromus diandrus var. rigidus in presence of 1000 g/ha cytochrome P450 inhibitor malathion; assay type: functional; procedure, shortened: as §1
[14] = tested on: Bromus diandrus var. rigidus; assay: Herbicidal activity against ALS-inhibiting herbicide-resistant two-leaf stage Bromus diandrus var. rigidus biotype R5 seedlings exposed to compound spraying in absence of 1000 g/ha cytochrome P450 inhibitor malathion measured […]; assay type: functional; procedure, shortened: as §1
[15] = tested on: Bromus diandrus var. rigidus; assay: Herbicidal activity against ALS-inhibiting herbicide-susceptible two-leaf stage Bromus diandrus var. rigidus seedlings exposed to compound spraying in presence of 1000 g/ha cytochrome P450 inhibitor malathion measured […]; assay type: functional; procedure, shortened: as §1
[16] = tested on: Bromus diandrus var. rigidus; assay: Herbicidal activity against ALS-inhibiting herbicide-resistant two-leaf stage Bromus diandrus var. rigidus biotype R1 seedlings assessed as reduction in above-ground biomass exposed to compound spraying in presence of 1000 g/ha cytochrome P450 inhibitor malathion measured […]; assay type: functional, organism-based; procedure, shortened: as §1
[17] = tested on: Bromus diandrus var. rigidus; assay: Resistance index, ratio of LD50 for ALS-inhibiting herbicide-resistant two-leaf stage Bromus diandrus var. rigidus biotype R2 in presence of 1000 g/ha cytochrome P450 inhibitor malathion to LD50 for ALS-inhibiting herbicide-susceptible two-leaf stage Bromus diandrus var. rigidus in presence of 1000 g/ha cytochrome P450 inhibitor malathion; assay type: functional; procedure, shortened: as §1
[18] = tested on: Bromus diandrus var. rigidus; assay: Herbicidal activity against ALS-inhibiting herbicide-resistant two-leaf stage Bromus diandrus var. rigidus biotype R5 seedlings assessed as reduction in above-ground biomass exposed to compound spraying in presence of 1000 g/ha cytochrome P450 inhibitor malathion measured […]; assay type: functional, organism-based; procedure, shortened: as §1
[19] = tested on: Bromus diandrus var. rigidus; assay: Resistance index, ratio of LD50 for ALS-inhibiting herbicide-resistant two-leaf stage Bromus diandrus var. rigidus biotype R5 in presence of 1000 g/ha cytochrome P450 inhibitor malathion to LD50 for ALS-inhibiting herbicide-susceptible two-leaf stage Bromus diandrus var. rigidus in presence of 1000 g/ha cytochrome P450 inhibitor malathion; assay type: functional; procedure, shortened: as §1
[20] = tested on: Bromus diandrus var. rigidus; assay: Resistance index, ratio of LD50 for ALS-inhibiting herbicide-resistant two-leaf stage Bromus diandrus var. rigidus biotype R2 in absence of 1000 g/ha cytochrome P450 inhibitor malathion to LD50 for ALS-inhibiting herbicide-susceptible two-leaf stage Bromus diandrus var. rigidus in absence of 1000 g/ha cytochrome P450 inhibitor malathion; assay type: functional; procedure, shortened: as §1
[21] = tested on: Bromus diandrus var. rigidus; assay: Herbicidal activity against ALS-inhibiting herbicide-resistant two-leaf stage Bromus diandrus var. rigidus biotype R6 seedlings assessed as reduction in above-ground biomass exposed to compound spraying in presence of 1000 g/ha cytochrome P450 inhibitor malathion measured […]; assay type: functional, organism-based; procedure, shortened: as §1
[22] = tested on: Bromus diandrus var. rigidus; assay: Herbicidal activity against ALS-inhibiting herbicide-resistant two-leaf stage Bromus diandrus var. rigidus biotype R1 seedlings exposed to compound spraying in absence of 1000 g/ha cytochrome P450 inhibitor malathion measured […]; assay type: functional; procedure, shortened: as §1
[23] = tested on: Bromus diandrus var. rigidus; assay: Herbicidal activity against ALS-inhibiting herbicide-resistant two-leaf stage Bromus diandrus var. rigidus biotype R6 seedlings exposed to compound spraying in absence of 1000 g/ha cytochrome P450 inhibitor malathion measured […]; assay type: functional; procedure, shortened: as §1
[24] = tested on: Bromus diandrus var. rigidus; assay: Resistance index, ratio of LD50 for ALS-inhibiting herbicide-resistant two-leaf stage Bromus diandrus var. rigidus biotype R5 in absence of 1000 g/ha cytochrome P450 inhibitor malathion to LD50 for ALS-inhibiting herbicide-susceptible two-leaf stage Bromus diandrus var. rigidus in absence of 1000 g/ha cytochrome P450 inhibitor malathion; assay type: functional; procedure, shortened: as §1
[25] = tested on: Bromus diandrus var. rigidus; assay: Herbicidal activity against ALS-inhibiting herbicide-resistant two-leaf stage Bromus diandrus var. rigidus biotype R5 seedlings exposed to compound spraying in presence of 1000 g/ha cytochrome P450 inhibitor malathion measured […]; assay type: functional; procedure, shortened: as §1
[26] = tested on: Bromus diandrus var. rigidus; assay: Herbicidal activity against ALS-inhibiting herbicide-resistant two-leaf stage Bromus diandrus var. rigidus biotype R3 seedlings exposed to compound spraying in presence of 1000 g/ha cytochrome P450 inhibitor malathion measured […]; assay type: functional; procedure, shortened: as §1
[27] = tested on: Bromus diandrus var. rigidus; assay: Herbicidal activity against ALS-inhibiting herbicide-resistant two-leaf stage Bromus diandrus var. rigidus biotype R4 seedlings exposed to compound spraying in presence of 1000 g/ha cytochrome P450 inhibitor malathion measured […] after compound spraying; assay type: functional; procedure, shortened: as §1
[28] = tested on: Bromus diandrus var. rigidus; assay: Resistance index, ratio of LD50 for ALS-inhibiting herbicide-resistant two-leaf stage Bromus diandrus var. rigidus biotype R4 in absence of 1000 g/ha cytochrome P450 inhibitor malathion to LD50 for ALS-inhibiting herbicide-susceptible two-leaf stage Bromus diandrus var. rigidus in absence of 1000 g/ha cytochrome P450 inhibitor malathion; assay type: functional; procedure, shortened: as §1
[29] = tested on: Bromus diandrus var. rigidus; assay: Herbicidal activity against ALS-inhibiting herbicide-resistant two-leaf stage Bromus diandrus var. rigidus biotype R4 seedlings assessed as reduction in above-ground biomass exposed to compound spraying in presence of 1000 g/ha cytochrome P450 inhibitor malathion measured […]; assay type: functional, organism-based; procedure, shortened: as §1
[30] = tested on: Bromus diandrus var. rigidus; assay: Resistance index, ratio of LD50 for ALS-inhibiting herbicide-resistant two-leaf stage Bromus diandrus var. rigidus biotype R1 in absence of 1000 g/ha cytochrome P450 inhibitor malathion to LD50 for ALS-inhibiting herbicide-susceptible two-leaf stage Bromus diandrus var. rigidus in absence of 1000 g/ha cytochrome P450 inhibitor malathion; assay type: functional; procedure, shortened: as §1
[31] = tested on: Bromus diandrus var. rigidus; assay: Resistance index, ratio of LD50 for ALS-inhibiting herbicide-resistant two-leaf stage Bromus diandrus var. rigidus biotype R6 in absence of 1000 g/ha cytochrome P450 inhibitor malathion to LD50 for ALS-inhibiting herbicide-susceptible two-leaf stage Bromus diandrus var. rigidus in absence of 1000 g/ha cytochrome P450 inhibitor malathion; assay type: functional; procedure, shortened: as §1
[32] = tested on: Bromus diandrus var. rigidus; assay: Herbicidal activity against ALS-inhibiting herbicide-resistant two-leaf stage Bromus diandrus var. rigidus biotype R2 seedlings assessed as reduction in above-ground biomass exposed to compound spraying in presence of 1000 g/ha cytochrome P450 inhibitor malathion measured […]; assay type: functional, organism-based; procedure, shortened: as §1

Q: Which results are given for CCS(=O)(=O)c1nc2ccccn2c1S(=O)(=O)NC(=O)Nc1nc(OC)cc(OC)n1 [SULFOSULFURON]?
A: LD50 [1]: 10 g/ha; Ratio [2]: 1.8; LD50 [3]: 166 g/ha; Ratio [4]: 8.2; LD50 [5]: 21 g/ha; Ratio [6]: 2.1; LD50 [7]: 11 g/ha; LD50 [8]: 239 g/ha; LD50 [9]: 173 g/ha; Activity [10]: Active; Ratio [11]: 2.6; LD50 [12]: 16 g/ha; Ratio [13]: 2.6; LD50 [14]: 140 g/ha; LD50 [15]: 6 g/ha; Activity [16]: Active; Ratio [17]: 1.6; Activity [18]: Active; Ratio [19]: 2; Ratio [20]: 7.9; Activity [21]: Active; LD50 [22]: 183 g/ha; LD50 [23]: 127 g/ha; Ratio [24]: 6.6; LD50 [25]: 12 g/ha; LD50 [26]: 16 g/ha; LD50 [27]: 13 g/ha; Ratio [28]: 11.3; Activity [29]: Active; Ratio [30]: 8.7; Ratio [31]: 6; Activity [32]: Active
